Assay results of several laboratories.
Each line is one published result; the experiments were not run side by side.
CHRM2: Muscarinic acetylcholine receptor M2 (CHRM2, Homo sapiens, UniProt P08172)
PTGES: Prostaglandin E synthase (PTGES, Homo sapiens, UniProt O14684)

| SMILES | target | assay | endpoint | value |
| --- | --- | --- | --- | --- |
| CCCCCCCCCCCCNCCCc1ccc([N+](=O)[O-])cc1 | CHRM2 | ligand displacement, radioligand | Ki | 5.6 µM |
| CC(C)C[C@H](NC(=O)[C@H](Cc1ccccc1)NC(=O)[C@H](Cc1ccc(O)cc1)NC(=O)CNC(=O)[C@H](CCCCN)NC(=O)[C@H](CO)NC(=O)[C@H](CCC(N)=O)NC(=O)CNC(=O)[C@@H](NC(=O)[C@H](CO)NC(=O)[C@@H]1CCCN1C(=O)[C@H](CO)NC(=O)[C@H](CCC(N)=O)NC(=O)[C@H](Cc1ccc(O)cc1)NC(=O)[C@H](CCC(=O)O)NC(=O)[C@H](C)NC(=O)[C@H](CCCCN)NC(=O)[C@@H](N)Cc1ccccc1)C(C)C)C(=O)N[C@@H](Cc1ccccc1)C(=O)N[C@@H](CCCNC(=N)N)C(=O)N1CCC[C@H]1C(=O)N[C@@H](CCCNC(=N)N)C(=O)N[C@@H](CC(N)=O)C(N)=O | Neuromedin-U receptor 1 (Mus musculus, UniProt O55040) | β-arrestin recruitment, agonist | EC50 | 0.501 nM |
| CC(C)(C)[C@H](NC(=O)C(F)(F)F)C(=O)N1C[C@H]2[C@@H]([C@H]1C(=O)N[C@H](C#N)C[C@@H]1CCNC1=O)C2(C)C | Organic anion transporter 3 (SLC22A8, Homo sapiens, UniProt Q8TCC7) | transporter uptake, inhibitor | Ki | 521 µM |
| CCCCCc1cc(O)c2c(c1)OC(C)(C)[C@@H]1CCC(C)=C[C@@H]21 | PTGES | enzyme activity, inhibitor | IC50 | > 10 µM |
| CCCCCCCNCCCc1ccc([N+](=O)[O-])cc1 | CHRM2 | ligand displacement, radioligand | Ki | 3.2 µM |
| CCCCCc1cc(O)c2c(c1)OC(C)(C)c1ccc(C)cc1-2 | PTGES | enzyme activity, inhibitor | IC50 | > 10 µM |
| CC(C)[N+](C)(CCC(C(N)=O)(c1ccccc1)c1ccccc1)C(C)C | CHRM2 | ligand displacement, radioligand | IC50 | 0.007 µM |
| CC(C)C[C@H](NC(=O)CNC(=O)[C@H](C)NC(=O)c1ccc(S[C@@H]2O[C@H](CO)[C@H](O)[C@H](O)[C@H]2O)cc1)C(=O)N[C@@H](C)C(=O)N[C@H]1CCN(c2cc3c(cc2F)c(=O)c(C(=O)O)cn3C2CC2)C1 | PA-I galactophilic lectin (lecA, Pseudomonas aeruginosa, UniProt Q05097) | ligand displacement, FP | Ki | 12 µM |
